Source: ChEMBL document CHEMBL5653605, “Reduced VEGF production, angiogenesis, and vascular regrowth contribute to the antitumor properties of dual mTORC1/mTORC2 inhibitors” (Cancer Res, 2011)
The source made the active and inactive calls.

Legend:
[1] = molecular target: mTORC1 (Homo sapiens, UniProt P42345); test: Competitive inhibition of mTORC1 immunoprecipitated from human HeLa cells using His-tagged 4E-BP1 as substrate incubated for 30 mins in presence of ATP by chemiluminescence based ELISA
How it was run: (§1)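 Native mTORC1 or mTORC2 complex immunoprecipitated from HeLa lysates; kinase reaction run at 1 mM ATP.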

[2] = test system: Mus musculus; test: In vivo inhibition of AKT phosphorylation in RIP-Tag2 mouse with pancreatic islet cell carcinoma 75 mg/kg, po bid administered via gavage and measured after 7 days by immunohistochemistry; type: functional, organism-based; details: time 7.0 day
How it was run: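 RIP-Tag2 mice aged 9–10 weeks dosed 75 mg/kg BID by gavage for 7 days, vehicle Labrifil or water; perfusion fixation, 60–80 µm tumor sections immunostained for phospho-4E-BP1, phospho-Akt or phospho-S6K with CD31; fluorescence/confocal imaging; 3–8 mice per group.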

[3] = test system: OVCAR-3; test: Inhibition of S6K at […] residues in serum deprived/insulin stimulated human OVCAR-3 cells harboring PTEN and wild type PI3K assessed as inhibition of s6 substrate phosphorylation at […] residue at 0.001 to 10 uM preincubated for 2 hrs followed by insulin stimulation and measured immediately by Western blot analysis; type: cell-based; details: dose 0.001-10 µM
[4] = molecular target: Proto-oncogene tyrosine-protein kinase Src (Homo sapiens, UniProt P12931); test: Inhibition of SRC (unknown origin) assessed as reduction in phosphorylated FAK level by cell based assay
[5] = molecular target: Proto-oncogene tyrosine-protein kinase receptor Ret (Homo sapiens) (UniProt P07949); test: Inhibition of RET (unknown origin) at 3 uM by Ambit Kinomescan assay relative to control
Chain of Proto-oncogene tyrosine-protein kinase receptor Ret (Homo sapiens) (P07949 whole entry): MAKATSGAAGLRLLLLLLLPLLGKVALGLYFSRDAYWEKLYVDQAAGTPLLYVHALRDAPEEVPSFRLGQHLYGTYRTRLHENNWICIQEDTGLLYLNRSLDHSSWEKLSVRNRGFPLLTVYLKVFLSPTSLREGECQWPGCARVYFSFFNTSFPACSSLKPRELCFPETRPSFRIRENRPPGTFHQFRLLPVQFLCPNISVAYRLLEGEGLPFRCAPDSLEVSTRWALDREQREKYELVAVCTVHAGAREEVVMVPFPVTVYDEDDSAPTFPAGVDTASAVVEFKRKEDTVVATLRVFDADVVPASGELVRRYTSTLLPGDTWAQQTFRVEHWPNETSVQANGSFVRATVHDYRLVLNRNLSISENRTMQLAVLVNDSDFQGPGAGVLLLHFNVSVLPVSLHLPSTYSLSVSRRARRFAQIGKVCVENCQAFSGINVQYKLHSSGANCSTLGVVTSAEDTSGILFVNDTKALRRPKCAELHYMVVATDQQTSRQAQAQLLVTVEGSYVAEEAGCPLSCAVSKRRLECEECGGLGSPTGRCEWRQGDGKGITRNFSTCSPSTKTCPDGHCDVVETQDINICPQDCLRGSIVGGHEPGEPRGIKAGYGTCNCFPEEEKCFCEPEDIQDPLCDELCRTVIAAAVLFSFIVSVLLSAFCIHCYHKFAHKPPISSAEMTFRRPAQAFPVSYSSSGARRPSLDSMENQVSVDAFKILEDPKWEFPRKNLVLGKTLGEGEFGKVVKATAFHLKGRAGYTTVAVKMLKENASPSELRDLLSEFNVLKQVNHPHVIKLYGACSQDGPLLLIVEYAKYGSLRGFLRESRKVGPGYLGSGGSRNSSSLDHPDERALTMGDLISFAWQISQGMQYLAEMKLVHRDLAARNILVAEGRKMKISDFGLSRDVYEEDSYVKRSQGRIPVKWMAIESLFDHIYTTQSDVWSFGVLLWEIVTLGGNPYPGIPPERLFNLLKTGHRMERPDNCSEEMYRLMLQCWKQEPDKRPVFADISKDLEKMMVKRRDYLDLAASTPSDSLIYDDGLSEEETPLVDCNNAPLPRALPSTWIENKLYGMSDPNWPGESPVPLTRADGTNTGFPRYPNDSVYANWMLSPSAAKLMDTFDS

[6] = molecular target: Dual specificity mitogen-activated protein kinase kinase 2 (Homo sapiens) (UniProt P36507); test: Inhibition of MEK2 (unknown origin)
[7] = molecular target: Phosphatidylinositol 4,5-bisphosphate 3-kinase catalytic subunit beta isoform (Homo sapiens, UniProt P42338); test: Inhibition of PI3Kbeta (unknown origin) in presence of ATP by HTRF assay
Chain of Phosphatidylinositol 4,5-bisphosphate 3-kinase catalytic subunit beta isoform (P42338 whole entry, canonical isoform): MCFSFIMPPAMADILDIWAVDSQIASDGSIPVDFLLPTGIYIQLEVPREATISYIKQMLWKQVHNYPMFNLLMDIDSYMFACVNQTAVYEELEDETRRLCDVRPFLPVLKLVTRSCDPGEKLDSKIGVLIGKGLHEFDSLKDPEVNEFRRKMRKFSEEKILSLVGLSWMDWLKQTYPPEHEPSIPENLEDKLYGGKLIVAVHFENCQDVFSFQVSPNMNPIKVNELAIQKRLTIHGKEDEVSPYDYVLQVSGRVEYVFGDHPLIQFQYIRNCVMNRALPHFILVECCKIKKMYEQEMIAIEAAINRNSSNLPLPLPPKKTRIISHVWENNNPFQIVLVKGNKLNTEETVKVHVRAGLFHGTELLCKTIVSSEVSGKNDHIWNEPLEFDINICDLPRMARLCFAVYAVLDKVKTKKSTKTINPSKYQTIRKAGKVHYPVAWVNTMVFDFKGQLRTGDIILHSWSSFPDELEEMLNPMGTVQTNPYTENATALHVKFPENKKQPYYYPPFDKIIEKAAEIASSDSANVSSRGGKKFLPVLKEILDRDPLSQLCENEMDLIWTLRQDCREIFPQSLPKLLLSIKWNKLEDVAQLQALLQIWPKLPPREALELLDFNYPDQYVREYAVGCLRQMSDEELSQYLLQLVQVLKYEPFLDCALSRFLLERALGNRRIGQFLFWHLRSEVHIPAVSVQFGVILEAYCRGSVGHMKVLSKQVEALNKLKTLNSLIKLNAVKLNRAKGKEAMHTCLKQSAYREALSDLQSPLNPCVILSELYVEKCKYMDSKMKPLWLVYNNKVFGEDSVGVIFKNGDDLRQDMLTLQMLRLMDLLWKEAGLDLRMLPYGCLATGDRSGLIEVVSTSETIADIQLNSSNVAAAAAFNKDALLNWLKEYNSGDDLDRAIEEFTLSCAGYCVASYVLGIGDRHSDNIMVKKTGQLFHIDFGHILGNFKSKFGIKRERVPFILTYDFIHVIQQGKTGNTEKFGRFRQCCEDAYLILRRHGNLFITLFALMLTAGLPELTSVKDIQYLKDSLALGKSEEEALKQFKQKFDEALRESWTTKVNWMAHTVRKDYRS
How it was run: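 PI3K activity by HTRF assay at […] ATP.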

[8] = test system: Pancreatic islet cell carcinoma; test: Antitumor activity against pancreatic islet cell carcinoma in RIP-Tag2 mouse assessed as reduction in VEGF production by measuring reduction in tumor vessels associated fluorescence intensity at 75 mg/kg, po bid administered via gavage and measured after 1 to 7 days by immunohistochemical staining based confocal microscopic analysis relative to control; type: functional; set-up: scale not given: the % may be the effect or the level left; details: time 1-7 day
How it was run: (§2)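 Treatment began in RIP-Tag2 mice at 9–10 weeks: 75 mg/kg gavage BID for 1, 4 or 7 days, or 20 mg/kg ip QD for 7 days; vehicle Labrifil or water. Tissue fixed by vascular perfusion and 60–80 µm sections stained for VEGF with CD31. VEGF fluorescence intensity measured over whole tumor, tumor cells, or tumor vessels. 3–8 mice/group; ANOVA, Fisher PLSD.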

[9] = test system: GEO; test: Antitumor activity against human GEO cells xenografted in nu/nu CD-1 mouse assessed as slower tumor growth at 75 mg/kg administered twice a day for 14 days and measured twice weekly; type: functional, organism-based; details: time 14.0 day
[10] = test system: Pancreatic islet cell carcinoma; test: Antivascular activity against pancreatic islet cell carcinoma in RIP-Tag2 mouse assessed as reduction in CD31-positive tumor blood vessels at 75 mg/kg, po bid administered via gavage and measured after 7 days by immunohistochemical staining based fluorescence microscopic analysis relative to control; type: functional; set-up: scale not given: the % may be the effect or the level left; details: time 7 day
How it was run: (§3)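 For 7 days, RIP-Tag2 mice, 9–10 weeks old, received 75 mg/kg gavage BID, 200 mg/kg gavage QD, or 20 mg/kg ip QD. Perfusion-fixed tumors cut at 60–80 µm and stained for CD31 and type IV collagen basement membrane. Vessel area density from fluorescence images with threshold 30–50; sprouts and empty basement membrane sleeves examined by confocal microscopy. 3–8 mice/group; ANOVA, Fisher PLSD.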

[11] = test system: Pancreatic islet cell carcinoma; test: Additive antitumor activity in pancreatic islet cell carcinoma in RIP-Tag2 mouse assessed as reduction in proliferation by measuring reduction in phospho-histone H3 level at 100 mg/kg, po bid administered via gavage for 4 days in presence of OSI-930 by immunohistochemistry analysis; type: functional, organism-based; details: time 4.0 day
[12] = Drug concentration in nu/nu CD-1 mouse plasma xenografted with human GEO cells at 75 mg/kg administered for 14 days and measured 8 hr post last dose; type: ADME, organism-based
[13] = test system: Pancreatic islet cell carcinoma; test: Antivascular activity in pancreatic islet cell carcinoma in RIP-Tag2 mouse assessed as suppression of tumor regrowth by measuring reduction in vessel density at 75 mg/kg, po bid administered via gavage pretreated with OSI-930 for 7 days at 200 mg/kg, po followed by compound administration and measured after 4 days (reference value: 18%); type: functional; set-up: scale not given: the % may be the effect or the level left; details: time 4 day
How it was run: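 10-week-old RIP-Tag2 mice given OSI-930 200 mg/kg QD by gavage for 7 days, then 75 mg/kg BID by gavage for 4 days. Mice fixed by vascular perfusion; 60–80 µm tumor sections immunostained for endothelial cells; vessel area density from fluorescence images at threshold 30–50. 3–8 mice per group; ANOVA with Fisher PLSD.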

[14] = test system: Pancreatic islet cell carcinoma; test: Antitumor activity against pancreatic islet cell carcinoma in RIP-Tag2 mouse assessed as induction of apoptosis by measuring caspase-3 activation at 75 mg/kg, po bid administered via gavage and measured after 7 days by immunohistochemistry analysis; type: functional, organism-based; details: time 7.0 day
How it was run: (§4)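 RIP-Tag2 mice aged 9–10 weeks dosed by gavage BID for 7 days; vehicle Labrifil or water. Mice fixed by vascular perfusion, tumors cut into 60–80 µm sections. Proliferating cells stained for phospho-histone H3 and apoptotic cells for activated caspase-3. Sections imaged by fluorescence/confocal microscopy. Body weight checked daily, fluids given if loss exceeded 10%. 3–8 mice per group, SEM, ANOVA with Fisher PLSD.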

[15] = Drug concentration in nu/nu CD-1 mouse plasma xenografted with human GEO cells at 75 mg/kg administered for 14 days and measured 1 hr post last dose; type: ADME, organism-based
[16] = molecular target: Eukaryotic translation initiation factor 4E-binding protein 1 (Homo sapiens) (UniProt Q13541); test: Inhibition of 4E-BP1 phosphorylation at Ser 37/46 residues in serum deprived/insulin stimulated human OVCAR-3 cells harboring PTEN and wild type PI3K preincubated for 2 hrs followed by insulin stimulation and measured immediately by Western blot analysis; type: cell-based; details: dose 0.001-10 µM
Chain of Eukaryotic translation initiation factor 4E-binding protein 1 (Homo sapiens) (Q13541 whole entry): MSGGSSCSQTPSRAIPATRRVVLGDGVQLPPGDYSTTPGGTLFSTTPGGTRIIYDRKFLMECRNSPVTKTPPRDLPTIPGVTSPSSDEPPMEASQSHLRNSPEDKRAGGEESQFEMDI

[17] = test system: Pancreatic islet cell carcinoma; test: Antivascular activity against pancreatic islet cell carcinoma in RIP-Tag2 mouse assessed as appearance of empty basement membrane sleeves at 75 mg/kg, po bid administered via gavage and measured after 7 days by immunohistochemical staining based fluorescence microscopic analysis; type: functional, organism-based; details: time 7.0 day; how it was run: as §3
[18] = molecular target: Vascular endothelial growth factor receptor 2 (Homo sapiens, UniProt P35968); test: Inhibition of VEGFR2 phosphorylation (unknown origin) by cell based assay
Chain of Vascular endothelial growth factor receptor 2 (P35968 whole entry): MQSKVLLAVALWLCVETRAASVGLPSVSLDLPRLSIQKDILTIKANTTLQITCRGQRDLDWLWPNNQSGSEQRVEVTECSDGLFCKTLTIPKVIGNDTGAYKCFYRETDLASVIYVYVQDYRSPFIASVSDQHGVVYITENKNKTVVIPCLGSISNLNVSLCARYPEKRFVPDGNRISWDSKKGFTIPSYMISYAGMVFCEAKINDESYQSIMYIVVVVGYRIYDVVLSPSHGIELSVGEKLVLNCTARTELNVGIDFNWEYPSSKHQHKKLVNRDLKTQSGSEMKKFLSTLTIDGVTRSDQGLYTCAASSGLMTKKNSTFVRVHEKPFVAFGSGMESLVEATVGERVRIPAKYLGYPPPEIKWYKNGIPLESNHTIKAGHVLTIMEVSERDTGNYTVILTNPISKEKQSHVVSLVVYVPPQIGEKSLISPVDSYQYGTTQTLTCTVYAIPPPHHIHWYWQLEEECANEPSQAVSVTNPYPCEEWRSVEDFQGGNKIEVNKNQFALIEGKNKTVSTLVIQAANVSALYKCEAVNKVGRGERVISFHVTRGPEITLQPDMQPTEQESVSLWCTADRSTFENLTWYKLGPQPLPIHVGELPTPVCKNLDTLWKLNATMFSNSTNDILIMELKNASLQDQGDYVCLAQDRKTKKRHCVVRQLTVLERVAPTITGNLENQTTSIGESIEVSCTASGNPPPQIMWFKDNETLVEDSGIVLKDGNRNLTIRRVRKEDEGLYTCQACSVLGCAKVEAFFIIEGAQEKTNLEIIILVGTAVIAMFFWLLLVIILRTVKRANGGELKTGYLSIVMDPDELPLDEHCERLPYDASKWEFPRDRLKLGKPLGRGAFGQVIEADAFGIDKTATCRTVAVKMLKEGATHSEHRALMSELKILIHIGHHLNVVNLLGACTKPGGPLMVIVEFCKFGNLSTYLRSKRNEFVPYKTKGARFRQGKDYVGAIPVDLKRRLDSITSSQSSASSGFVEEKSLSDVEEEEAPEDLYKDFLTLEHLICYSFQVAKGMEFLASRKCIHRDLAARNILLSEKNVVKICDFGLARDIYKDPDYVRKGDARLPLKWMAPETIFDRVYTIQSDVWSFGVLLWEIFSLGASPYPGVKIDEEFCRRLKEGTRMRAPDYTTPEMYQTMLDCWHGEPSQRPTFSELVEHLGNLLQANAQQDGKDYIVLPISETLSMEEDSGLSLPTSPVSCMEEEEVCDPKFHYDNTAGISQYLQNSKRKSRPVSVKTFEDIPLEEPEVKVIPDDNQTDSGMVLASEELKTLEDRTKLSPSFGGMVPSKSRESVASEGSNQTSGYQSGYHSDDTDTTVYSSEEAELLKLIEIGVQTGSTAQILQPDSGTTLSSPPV

[19] = test system: OVCAR-3; test: Inhibition of S6K phosphorylation at 235/236 residues in serum deprived/insulin stimulated human OVCAR-3 cells harboring PTEN and wild type PI3K at 0.001 to 10 uM preincubated for 2 hrs followed by insulin stimulation and measured immediately by Western blot analysis; type: cell-based; details: dose 0.001-10 µM
[20] = test system: Pancreatic islet cell carcinoma; test: Antitumor activity against pancreatic islet cell carcinoma in RIP-Tag2 mouse assessed as reduction in cell proliferation at 75 mg/kg, po bid administered via gavage and measured after 7 days by immunohistochemistry analysis; type: functional, organism-based; details: time 7.0 day; how it was run: as §4
[21] = molecular target: mTORC2 (Homo sapiens, UniProt P42345); test: Competitive inhibition of mTORC2 immunoprecipitated from human HeLa cells using His-tagged 4E-BP1 as substrate incubated for 30 mins in presence of ATP by chemiluminescence based ELISA; how it was run: as §1
[22] = molecular target: Epidermal growth factor receptor (Homo sapiens, UniProt P00533); test: Inhibition of EGFR phosphorylation (unknown origin) by cell based assay
Chain of Epidermal growth factor receptor (P00533 whole entry): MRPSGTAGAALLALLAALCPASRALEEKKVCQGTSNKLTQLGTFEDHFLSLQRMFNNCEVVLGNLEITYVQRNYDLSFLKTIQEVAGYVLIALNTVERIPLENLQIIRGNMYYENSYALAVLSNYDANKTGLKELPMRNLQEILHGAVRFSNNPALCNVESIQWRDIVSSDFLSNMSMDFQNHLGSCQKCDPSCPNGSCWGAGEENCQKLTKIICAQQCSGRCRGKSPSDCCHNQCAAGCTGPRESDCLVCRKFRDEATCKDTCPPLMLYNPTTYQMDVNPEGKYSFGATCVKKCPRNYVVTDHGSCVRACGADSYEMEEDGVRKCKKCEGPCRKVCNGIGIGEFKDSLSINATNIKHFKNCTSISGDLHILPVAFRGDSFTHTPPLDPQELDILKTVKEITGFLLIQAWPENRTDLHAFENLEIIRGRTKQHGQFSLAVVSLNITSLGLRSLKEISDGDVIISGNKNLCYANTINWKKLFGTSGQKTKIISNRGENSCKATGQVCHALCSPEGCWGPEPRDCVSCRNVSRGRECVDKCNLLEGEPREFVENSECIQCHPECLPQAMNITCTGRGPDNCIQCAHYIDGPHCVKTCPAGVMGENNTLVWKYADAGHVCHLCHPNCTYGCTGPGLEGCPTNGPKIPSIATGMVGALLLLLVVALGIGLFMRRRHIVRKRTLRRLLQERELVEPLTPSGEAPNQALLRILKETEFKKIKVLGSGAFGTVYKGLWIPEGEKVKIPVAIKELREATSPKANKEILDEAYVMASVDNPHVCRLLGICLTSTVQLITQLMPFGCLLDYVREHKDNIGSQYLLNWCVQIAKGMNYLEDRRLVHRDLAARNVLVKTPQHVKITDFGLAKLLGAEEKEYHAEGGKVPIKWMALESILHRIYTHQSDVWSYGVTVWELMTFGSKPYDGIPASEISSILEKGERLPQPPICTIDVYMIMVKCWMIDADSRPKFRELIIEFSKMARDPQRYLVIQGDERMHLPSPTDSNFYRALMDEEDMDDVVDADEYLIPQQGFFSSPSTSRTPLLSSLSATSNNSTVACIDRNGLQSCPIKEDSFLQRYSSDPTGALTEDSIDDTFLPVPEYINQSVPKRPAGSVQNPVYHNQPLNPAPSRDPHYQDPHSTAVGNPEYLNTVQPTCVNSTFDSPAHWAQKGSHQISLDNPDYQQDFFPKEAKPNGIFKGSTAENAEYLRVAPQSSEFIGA

[23] = test system: Pancreatic islet cell carcinoma; test: Antitumor activity against pancreatic islet cell carcinoma in RIP-Tag2 mouse assessed as reduction in VEGF production by measuring reduction in fluorescence in entire tumor at 75 mg/kg, po bid administered via gavage and measured after 4 days by immunohistochemical staining based confocal microscopic analysis relative to control; type: functional; set-up: scale not given: the % may be the effect or the level left; details: time 4 day; how it was run: as §2

IC50 [1]: 0.029 µM | IC50 [4]: > 40 µM | inhibition [5]: > 90% | inhibition [6]: Active | IC50 [7]: 9.3 µM | concentration at 344 h [12]: 13.2 µM | concentration at 337 h [15]: 25.6 µM | inhibition [16]: Dose-Dependent Effect | IC50 [18]: > 40 µM | IC50 [21]: 0.007 µM | IC50 [22]: > 40 µM
Compound: Nc1nccn2c1c(-c1cc3cccc(Cl)c3[nH]1)nc2[C@H]1CC[C@H](C(=O)O)CC1
inhibition [2]: Active | inhibition [3]: Active | Activity [8]: 48% | Activity [9]: Active | Activity [10]: 23% | Activity [11]: Active | Activity [13]: 40% | Activity [14]: Active | Activity [17]: inactive | inhibition [19]: Active | Activity [20]: Active | Activity [23]: 48%
